Active and inactive are the calls of the source. No cut-off for these calls is given here.
What was measured:
P2Y purinoceptor 6 [1] = molecular target: T1, P2Y purinoceptor 6 (Homo sapiens, UniProt Q15077); experiment: Agonist activity at human recombinant P2Y6 receptor expressed in human 1321N1 cells assessed as increase in intracellular calcium level at >100 uM by fluo-4 dye-based spectrofluorometric analysis; type: functional, cell-based
Summary of the method: (§1)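 1321N1 cells stably expressing recombinant hP2Y6-R were trypsin/EDTA-detached, loaded with 1 µM Fluo-4/AM in HBSS (Ca2+/Mg2+) for 25 min at 37 °C, then held 25 min at 37 °C for de-esterification. Stirred cuvette suspension read at ex 488/em 520 nm after compound addition, with UDP as control. Fmax/Fmin set with 0.1% Triton X-100 then 50 mM EDTA; [Ca2+] = Kd(F−Fmin)/(Fmax−F).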

P2Y purinoceptor 6 [2] = molecular target: T1, P2Y purinoceptor 6; experiment: Antagonist activity at human recombinant P2Y6 receptor expressed in human 1321N1 cells assessed as inhibition of UDP-induced increase in intracellular calcium level at 30 uM incubated for 2 mins prior to UDP induction by fluo-4 dye-based spectrofluorometric analysis; type: functional, cell-based
Summary of the method: (§2)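 hP2Y6-R-expressing 1321N1 cells, Fluo-4/AM-loaded (1 µM, 25 min, 37 °C, then 25 min de-esterification) in HBSS with Ca2+/Mg2+, stirred in a cuvette with fluorescence at 488/520 nm. Analogue given 2 min before 1 µM UDP stimulation. Calcium calculated from Triton X-100/EDTA calibration. Two experiments in duplicate, mean ± SEM; one-way ANOVA against vehicle control.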

P2Y purinoceptor 6 [3] = molecular target: T1, P2Y purinoceptor 6; experiment: Agonist activity at human recombinant P2Y6 receptor expressed in human 1321N1 cells assessed as increase in intracellular calcium level at =>100 uM by fluo-4 dye-based spectrofluorometric analysis; type: functional, cell-based; summary of the method: as §1
P2Y purinoceptor 6 [4] = molecular target: T1, P2Y purinoceptor 6; experiment: Antagonist activity at human recombinant P2Y6 receptor expressed in human 1321N1 cells assessed as inhibition of UDP-induced increase in intracellular calcium level at 100 uM incubated for 2 mins prior to UDP induction by fluo-4 dye-based spectrofluorometric analysis; type: functional, cell-based; summary of the method: as §2
P2Y purinoceptor 6 [5] = molecular target: T1, P2Y purinoceptor 6; experiment: Antagonist activity at human recombinant P2Y6 receptor expressed in human 1321N1 cells assessed as inhibition of UDP-induced increase in intracellular calcium level incubated for 2 mins prior to UDP induction by fluo-4 dye-based spectrofluorometric analysis; type: functional, cell-based; summary of the method: as §2
[6] = molecular target: P2Y purinoceptor 2 (Homo sapiens) (UniProt P41231); experiment: Agonist activity at human recombinant P2Y2 receptor expressed in human 1321N1 cells assessed as increase in intracellular calcium level by fluo-4 dye-based spectrofluorometric analysis; type: functional, cell-based
[7] = molecular target: P2Y purinoceptor 4 (Homo sapiens) (UniProt P51582); experiment: Agonist activity at human recombinant P2Y4 receptor expressed in human 1321N1 cells assessed as increase in intracellular calcium level by fluo-4 dye-based spectrofluorometric analysis; type: functional, cell-based
[8] = molecular target: T2, NPP1 (ectonucleotide pyrophosphatase/phosphodiesterase family member 1) (Homo sapiens, UniProt P22413); experiment: Drug metabolism assessed as human NPP1-mediated compound hydrolysis at 100 uM after 2 hrs by HPLC analysis relative to UDP-treated control; type: ADME; settings: human NPP1 enzyme, read-out: Drug metabolism
T2 sequence (P22413 whole entry): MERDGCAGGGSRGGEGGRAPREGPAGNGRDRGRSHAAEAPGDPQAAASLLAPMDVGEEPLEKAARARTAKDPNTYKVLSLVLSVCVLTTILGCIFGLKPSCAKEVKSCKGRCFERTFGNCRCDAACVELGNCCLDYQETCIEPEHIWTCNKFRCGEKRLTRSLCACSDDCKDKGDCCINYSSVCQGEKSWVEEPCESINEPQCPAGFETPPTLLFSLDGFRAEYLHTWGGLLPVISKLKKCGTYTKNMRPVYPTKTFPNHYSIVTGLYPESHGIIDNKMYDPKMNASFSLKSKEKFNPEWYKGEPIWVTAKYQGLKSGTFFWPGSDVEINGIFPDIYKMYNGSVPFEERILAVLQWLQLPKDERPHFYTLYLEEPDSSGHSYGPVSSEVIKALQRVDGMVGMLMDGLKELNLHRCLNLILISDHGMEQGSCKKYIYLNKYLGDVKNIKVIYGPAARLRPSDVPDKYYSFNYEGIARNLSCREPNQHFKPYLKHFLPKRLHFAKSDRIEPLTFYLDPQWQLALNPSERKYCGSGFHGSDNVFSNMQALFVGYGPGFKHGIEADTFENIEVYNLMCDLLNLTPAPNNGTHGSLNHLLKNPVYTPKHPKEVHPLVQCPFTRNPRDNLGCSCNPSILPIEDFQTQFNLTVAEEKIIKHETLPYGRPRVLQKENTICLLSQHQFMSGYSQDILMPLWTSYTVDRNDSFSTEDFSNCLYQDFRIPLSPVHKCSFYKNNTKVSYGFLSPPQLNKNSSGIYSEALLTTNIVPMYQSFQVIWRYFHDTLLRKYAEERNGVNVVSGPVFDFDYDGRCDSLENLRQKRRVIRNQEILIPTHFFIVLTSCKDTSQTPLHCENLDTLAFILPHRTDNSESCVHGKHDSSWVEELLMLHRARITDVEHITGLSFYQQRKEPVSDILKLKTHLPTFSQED
Summary of the method: (§3)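 Compound at 100 µM incubated at 37 °C with hNPP1 for 2 h or hNPP3 for 3 h, in buffer of 1 mM CaCl2, 200 mM NaCl, 10 mM KCl and 100 mM Tris, pH 8.5. Quenched with perchloric acid, neutralized to pH 7 with KOH, then C18 HPLC with isocratic TEAA (pH 7)/CH3CN. Degradation taken from the nucleoside monophosphate peak area minus control, relative to 100% UDP hydrolysis.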

[9] = molecular target: T3, NPP3 (ectonucleotide pyrophosphatase/phosphodiesterase family member 3) (Homo sapiens, UniProt O14638); experiment: Drug metabolism assessed as human NPP3-mediated compound hydrolysis at 100 uM after 3 hrs by HPLC analysis relative to UDP-treated control; type: ADME; settings: human NPP3 enzyme, read-out: Drug metabolism; summary of the method: as §3
T3 sequence (O14638 whole entry): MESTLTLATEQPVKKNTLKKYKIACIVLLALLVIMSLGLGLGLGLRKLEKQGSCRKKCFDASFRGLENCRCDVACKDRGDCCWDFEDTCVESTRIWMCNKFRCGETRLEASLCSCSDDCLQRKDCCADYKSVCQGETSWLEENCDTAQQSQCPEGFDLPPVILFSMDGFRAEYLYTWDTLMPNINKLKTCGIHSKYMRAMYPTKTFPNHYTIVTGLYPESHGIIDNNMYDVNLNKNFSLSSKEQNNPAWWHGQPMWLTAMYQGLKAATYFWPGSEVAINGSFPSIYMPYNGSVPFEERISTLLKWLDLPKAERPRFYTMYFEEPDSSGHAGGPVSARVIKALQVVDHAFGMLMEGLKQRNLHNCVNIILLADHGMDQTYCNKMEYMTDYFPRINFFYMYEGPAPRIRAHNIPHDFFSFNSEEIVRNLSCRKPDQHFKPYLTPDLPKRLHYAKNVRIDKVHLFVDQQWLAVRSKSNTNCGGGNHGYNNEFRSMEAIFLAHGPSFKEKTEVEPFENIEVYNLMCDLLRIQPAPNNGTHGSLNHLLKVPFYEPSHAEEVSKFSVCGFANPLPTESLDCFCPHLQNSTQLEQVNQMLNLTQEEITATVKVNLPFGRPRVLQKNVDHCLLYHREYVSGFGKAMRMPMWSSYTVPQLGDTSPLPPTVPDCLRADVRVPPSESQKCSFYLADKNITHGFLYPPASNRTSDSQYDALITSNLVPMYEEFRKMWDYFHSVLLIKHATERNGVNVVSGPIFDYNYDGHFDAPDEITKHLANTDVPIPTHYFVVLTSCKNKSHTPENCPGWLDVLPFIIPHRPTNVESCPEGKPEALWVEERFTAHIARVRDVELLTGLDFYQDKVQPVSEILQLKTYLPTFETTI

P2Y purinoceptor 6 [10] = molecular target: T1, P2Y purinoceptor 6; experiment: Agonist activity at human recombinant P2Y6 receptor expressed in human 1321N1 cells assessed as increase in intracellular calcium level by fluo-4 dye-based spectrofluorometric analysis; type: functional, cell-based; summary of the method: as §1
[11] = molecular target: T4, Ectonucleotide pyrophosphatase/phosphodiesterase family member 1 (Homo sapiens) (UniProt P22413); experiment: Inhibition of human NPP1-mediated UDP hydrolysis at 100 uM after 2 hrs relative to UDP-treated control
T4 sequence (whole entry): T2 sequence (P22413 whole entry)
Summary of the method: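 21.44 µg hNPP1 extract pre-incubated 3 min at 37 °C in 1 mM CaCl2, 140 mM NaCl, 5 mM KCl and 50 mM Tris, pH 8.5. Reaction started with compound and UDP, each 100 µM final. Stopped after 2 h with ice-cold perchloric acid, neutralized with KOH, then HPLC. Compared with UDP-only reference samples. Mean ± S.D. of three experiments.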

P2Y purinoceptor 6 [12] = molecular target: T1, P2Y purinoceptor 6; experiment: Agonist activity at human recombinant P2Y6 receptor expressed in human 1321N1 cells assessed as induction of calcium release at 100 uM by fluo-4 dye-based spectrofluorometric analysis; type: functional, cell-based
Summary of the method: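 1321N1 astrocytoma cells stably expressing recombinant hP2Y6-R, trypsin/EDTA-detached, loaded with 1 µM Fluo-4/AM in HBSS (Ca2+/Mg2+) for 25 min at 37 °C, then de-esterified 25 min. Stirred suspension in a quartz cuvette, excitation 488 nm and emission 520 nm. Compound added, with UDP as control. Fmax from 0.1% Triton X-100 and Fmin from 50 mM EDTA; [Ca2+]i = Kd(F−Fmin)/(Fmax−F). Two experiments in duplicate.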

[13] = molecular target: T5, Ectonucleotide pyrophosphatase/phosphodiesterase family member 3 (Homo sapiens) (UniProt O14638); experiment: Inhibition of human NPP3-mediated UDP hydrolysis at 100 uM after 3 hrs relative to UDP-treated control
T5 sequence (whole entry): T3 sequence (O14638 whole entry)

P2Y purinoceptor 6 [14] = molecular target: T1, P2Y purinoceptor 6; experiment: Agonist activity at human recombinant P2Y6 receptor expressed in human 1321N1 cells assessed as increase in intracellular calcium level at 10 uM by fluo-4 dye-based spectrofluorometric analysis relative to UDP-treated control; type: functional, cell-based; summary of the method: as §1
P2Y purinoceptor 6 [15] = molecular target: T1, P2Y purinoceptor 6; experiment: Agonist activity at human recombinant P2Y6 receptor expressed in human 1321N1 cells assessed as increase in intracellular calcium level at 100 uM by fluo-4 dye-based spectrofluorometric analysis relative to UDP-treated control; type: functional, cell-based; summary of the method: as §1

T1 sequence (Q15077 whole entry): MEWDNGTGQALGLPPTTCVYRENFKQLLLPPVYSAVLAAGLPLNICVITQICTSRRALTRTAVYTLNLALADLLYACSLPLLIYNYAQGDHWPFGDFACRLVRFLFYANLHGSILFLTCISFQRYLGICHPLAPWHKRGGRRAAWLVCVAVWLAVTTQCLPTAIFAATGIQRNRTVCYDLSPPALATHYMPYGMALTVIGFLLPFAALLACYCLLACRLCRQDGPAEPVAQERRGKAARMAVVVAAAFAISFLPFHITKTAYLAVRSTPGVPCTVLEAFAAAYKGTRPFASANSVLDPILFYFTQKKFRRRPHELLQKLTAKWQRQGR
P2Y purinoceptor 4 (Homo sapiens), sequence (P51582 whole entry): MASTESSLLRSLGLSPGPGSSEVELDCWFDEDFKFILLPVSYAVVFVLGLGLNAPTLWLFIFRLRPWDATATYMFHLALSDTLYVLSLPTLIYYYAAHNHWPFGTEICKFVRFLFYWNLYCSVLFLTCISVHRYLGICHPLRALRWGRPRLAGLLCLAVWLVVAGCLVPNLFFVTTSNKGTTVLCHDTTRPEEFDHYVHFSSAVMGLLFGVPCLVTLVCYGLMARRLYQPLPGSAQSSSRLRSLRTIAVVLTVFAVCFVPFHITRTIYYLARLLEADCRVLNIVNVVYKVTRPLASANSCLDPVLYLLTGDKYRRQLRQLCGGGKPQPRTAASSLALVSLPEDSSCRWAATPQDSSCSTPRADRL
P2Y purinoceptor 2 (Homo sapiens), sequence (P41231 whole entry): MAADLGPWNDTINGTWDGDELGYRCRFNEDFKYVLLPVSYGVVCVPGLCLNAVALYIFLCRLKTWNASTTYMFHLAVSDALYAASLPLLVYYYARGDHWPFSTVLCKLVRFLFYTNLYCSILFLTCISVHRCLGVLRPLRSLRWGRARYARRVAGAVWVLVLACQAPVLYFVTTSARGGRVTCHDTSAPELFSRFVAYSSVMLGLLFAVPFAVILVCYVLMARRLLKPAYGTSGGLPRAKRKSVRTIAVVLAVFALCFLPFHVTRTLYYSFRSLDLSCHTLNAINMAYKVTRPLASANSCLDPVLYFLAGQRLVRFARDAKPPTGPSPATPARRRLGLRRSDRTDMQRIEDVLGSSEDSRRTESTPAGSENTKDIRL

Question: `O=c1[nH]c(=O)n([C@H]2C[C@H](O)[C@@H](COP(=O)(O)C(Cl)(Cl)P(=O)(O)O)O2)cc1F` was tested. Which Activity (P2Y purinoceptor 6 [1]) did it give?
Answer: The Activity was “inactive”.

Question: What about the inhibition (P2Y purinoceptor 6 [2]) of the same compound?
Answer: Its inhibition is “inactive”.

Question: For `O=c1ccn([C@@H]2O[C@H](COP(=O)(O)OS(=O)(=O)O)[C@@H](O)[C@H]2O)c(=O)[nH]1`, which Activity (P2Y purinoceptor 6 [3]) is on record?
Answer: The Activity was “Active”.

Question: And the inhibition (P2Y purinoceptor 6 [4])?
Answer: Its inhibition is “Active”.

Question: And the IC50 (P2Y purinoceptor 6 [5])?
Answer: Its IC50 is 112 µM.

Question: And the Activity [6]?
Answer: The Activity was “inactive”.

Question: And the Activity [7]?
Answer: The Activity was “inactive”.

Question: What about the metabolised at 2 h, 100 µM [8] of the same compound?
Answer: Its metabolised at 2 h, 100 µM is 27.9%.

Question: What about the metabolised at 3 h, 100 µM [9] of the same compound?
Answer: Its metabolised at 3 h, 100 µM is 28.3%.

Question: Which Activity (P2Y purinoceptor 6 [10]) does the source give for `COc1cn([C@@H]2O[C@H](COP(=O)(O)C(Cl)(Cl)P(=O)(O)O)[C@@H](O)[C@H]2O)c(=O)[nH]c1=O` here?
Answer: The Activity was “Active”.

Question: What about the inhibition (P2Y purinoceptor 6 [2]) of the same compound?
Answer: Its inhibition is “inactive”.

Question: And the inhibition (P2Y purinoceptor 6 [4])?
Answer: The inhibition was “Active”.

Question: `COc1cn([C@@H]2O[C@H](COP(=O)(O)CS(=O)(=O)O)[C@@H](O)[C@H]2O)c(=O)[nH]c1=O` was tested. Which inhibition (P2Y purinoceptor 6 [4]) did it give?
Answer: Its inhibition is “inactive”.

Question: And the metabolised at 2 h, 100 µM [8]?
Answer: Its metabolised at 2 h, 100 µM is 21.6%.

Question: What about the metabolised at 3 h, 100 µM [9] of the same compound?
Answer: The metabolised at 3 h, 100 µM was 11%.

Question: And the inhibition [11]?
Answer: The inhibition was 48.4%.

Question: What about the Activity (P2Y purinoceptor 6 [12]) of the same compound?
Answer: The Activity was “inactive”.

Question: And the inhibition [13]?
Answer: The inhibition was 10.5%.

Question: `O=c1[nH]c(=O)n([C@@H]2O[C@H](COP(=O)(O)C(F)(F)P(=O)(O)O)[C@@H](O)[C@H]2O)cc1F` was tested. Which Activity (P2Y purinoceptor 6 [10]) did it give?
Answer: The Activity was “Active”.

Question: What about the inhibition (P2Y purinoceptor 6 [2]) of the same compound?
Answer: The inhibition was “inactive”.

Question: And the inhibition (P2Y purinoceptor 6 [4])?
Answer: Its inhibition is “Active”.

Question: What does the source list for `COc1cn([C@@H]2O[C@H](COP(=O)(O)C(F)(F)P(=O)(O)O)[C@@H](O)[C@H]2O)c(=O)[nH]c1=O`?
Answer: Activity (P2Y purinoceptor 6 [10]): Active; Activity (P2Y purinoceptor 6 [1]): Active; inhibition (P2Y purinoceptor 6 [2]): inactive; inhibition (P2Y purinoceptor 6 [4]): 40%

Question: For `COc1cn([C@@H]2O[C@H](COP(=O)(O)CP(=O)(O)O)[C@@H](O)[C@H]2O)c(=O)[nH]c1=O`, which Activity (P2Y purinoceptor 6 [14]) is on record?
Answer: The Activity was 27%.

Question: Which Activity (P2Y purinoceptor 6 [15]) does the source give for `Cc1cn([C@@H]2O[C@H](COP(=O)(O)CP(=O)(O)O)[C@@H](O)[C@H]2O)c(=O)[nH]c1=O` here?
Answer: Its Activity is 60%.

Question: With `O=c1[nH]c(=O)n([C@@H]2O[C@H](COP(=O)(O)C(Cl)(Cl)P(=O)(O)O)[C@@H](O)[C@H]2O)cc1F` as the compound, how does the Activity (P2Y purinoceptor 6 [10]) read?
Answer: Its Activity is “Active”.

Question: What about the inhibition (P2Y purinoceptor 6 [2]) of the same compound?
Answer: Its inhibition is “inactive”.
